CXCR6 inh = CXCR6 receptor inhibitors, primary screen, cell-based, beta-arrestin, luminescence, CHO-K1 PathHunter, 1536-well; 0.36% of 360,000 active; C-X-C chemokine receptor type 6 (Homo sapiens), O00574; inhibition, % at 20 µM; in the data active = inhibition above about 34%, passing the limit was not always enough;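 note: antagonist mode with CXCL16 agonist at 10 nM final; 0% = 10 nM CXCL16 with DMSO and 100% = unstimulated wells without agonist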
APJ ag = agonists of human apelin receptor APJ, primary screen, CHO-K1 cells, PathHunter beta-arrestin, luminescence. 0.11% of 330,000 active. 0% DMSO wells, 100% apelin. activation, % at 20 µM. AID 2520, 2010. P35414;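 active = activation more than six SD over the plate average, tested at 20 µM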;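 note: 0% = DMSO alone and 100% = apelin-13 at 10 nM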
Target sequence (P35414 whole entry, looked up): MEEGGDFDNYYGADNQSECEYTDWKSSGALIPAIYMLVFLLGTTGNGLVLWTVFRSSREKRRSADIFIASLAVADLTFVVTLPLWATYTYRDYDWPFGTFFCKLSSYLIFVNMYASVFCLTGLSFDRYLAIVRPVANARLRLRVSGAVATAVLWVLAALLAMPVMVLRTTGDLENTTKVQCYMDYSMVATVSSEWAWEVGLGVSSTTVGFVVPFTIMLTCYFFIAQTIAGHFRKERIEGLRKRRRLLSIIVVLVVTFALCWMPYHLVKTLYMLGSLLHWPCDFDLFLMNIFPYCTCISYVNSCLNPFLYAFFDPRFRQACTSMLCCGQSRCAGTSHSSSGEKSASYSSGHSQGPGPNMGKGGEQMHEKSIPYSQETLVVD
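Test system: CHO-K1 APJ beta-arrestin complementation cell line. Amount: cell density 1000 per well. Controls: DMSO negative, 10 nM Apelin-13 positive. Signal: luminescent beta-gal fragment complementation, chemiluminescent substrate. Read-out basis: agonist-driven arrestin binding to APJ. Timing: compound stimulation 90 min at 25 °C, detection 60 min.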
PfG6PD inh = PfG6PD enzyme inhibitors, primary screen, biochemical, fluorescence intensity, uHTS; glucose-6-phosphate dehydrogenase-6-phosphogluconolactonase (Plasmodium falciparum 3D7); PfGluPho enzyme, NADPH resazurin-diaphorase fluorescence; inhibition, % at 20 µM; 0.78% of 350,000 active;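 active = inhibition reaching at least a set limit at 20 µM in the primary screen, cut at about 59% in these data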;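 note: 0% = DMSO wells with substrate and 100% = DMSO wells lacking glucose-6-phosphate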
CCR6 antag = CCR6 receptor antagonists, primary screen, cell-based, CHO-K1, luminescence, beta-arrestin, uHTS | inhibition, % at 20 µM | CHO-K1 CCR6 PathHunter beta-arrestin, CCL20-stimulated | 0.49% of 340,000 active | C-C chemokine receptor type 6 (Homo sapiens), P51684;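 active = compounds whose inhibition of the agonist-driven luminescence signal at 20 µM reaches about 50%, limit read from the data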;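 note: cells stimulated with CCL20 at 14 nM final; plate controls were DMSO with CCL20 for no effect and DMSO without agonist for full effect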
APJ antag = antagonists of human apelin receptor APJ, primary screen, CHO-K1 cells, beta-arrestin complementation, luminescence | P35414 | inhibition, % at 20 µM | 0.32% of 330,000 active | AID 2521, 2010;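 active = inhibition above about 40% at 20 µM, limit read from the data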;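 note: cells challenged with 10 nM apelin-13 agonist together with compound; plate controls were apelin-13 plus DMSO wells for no effect and DMSO wells lacking apelin-13 for full effect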
B2AR ag = beta2AR agonists driving receptor internalization, primary screen, cell-based, FAP fluorogen, flow cytometry | Beta-2 adrenergic receptor (Homo sapiens), P07550 | Am2.2-beta2AR cells | response, % (no concentration beside the values) | 0.43% of 340,000 active;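 active = response above a set limit, near 3 SD of response in nonfluorescent compounds, cut at about 42% in these data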
PfGluPho conf = PfG6PD inhibitors, hit retest, confirmation, biochemical, fluorescence intensity, single concentration | recombinant PfGluPho, NADPH-diaphorase-resazurin fluorescence | 34% of 2,400 active | shares compounds with PfG6PD inh | inhibition, % at 20 µM;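 active = inhibition of at least 50% at 20 µM in any single replicate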;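 note: 0% = DMSO with substrate and 100% = DMSO lacking glucose-6-phosphate substrate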
Diaphorase 10uM = diaphorase inhibitors and chemical oxidizers, confirmation, counter-screen for P. falciparum G6PD inhibitor project, biochemical, fluorescence intensity, 10 µM NADPH. diaphorase-coupled resazurin reduction, NADPH 10 uM. shares compounds with PfG6PD inh. 39% of 820 active. inhibition, % at 20 µM;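 active = average inhibition reaching 50% or more with the compound at 20 µM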;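 note: resorufin red fluorescence formed as diaphorase reduces resazurin using NADPH; 0% = DMSO with enzyme and 100% = DMSO without enzyme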
Diaphorase 30uM = diaphorase inhibitors and chemical oxidizers, confirmation, counter-screen for P. falciparum G6PD inhibitor project, biochemical, fluorescence intensity, 30 µM NADPH; AID 504863, 2011; 29% of 820 active; shares compounds with PfG6PD inh; Diaphorase/resazurin coupled assay, resorufin fluorescence; inhibition, % at 20 µM;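 active = inhibition averaging 50% or more, tested at 20 µM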;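 note: 0% = DMSO with enzyme and 100% = DMSO wells lacking diaphorase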
* marks the source's active call; other numbers are inactive results. An excerpt weighted towards active compounds, which were near 1.7% of everything screened.

`c1ccc(OCc2nnc3sc(-c4cccs4)nn23)cc1` gave CXCR6 inh 3, APJ ag -4, PfG6PD inh 86*, CCR6 antag 2, APJ antag 15, B2AR ag -16 and PfGluPho conf 34.
Cc1ccc(S(=O)(=O)N2CCN(C(=O)C(Cc3ccccc3)NC(=O)c3ccccc3)CC2)cc1 (stereo unspecified) was read as CXCR6 inh 1, APJ ag 0, PfG6PD inh 2, CCR6 antag -9, APJ antag -14 and B2AR ag 0.
CC(C)(C)c1ccc(N=C2SCC(=O)N2Cc2cccs2)cc1 was read as CXCR6 inh 0, APJ ag -5, PfG6PD inh 64*, CCR6 antag 24, APJ antag 3, B2AR ag 2 and PfGluPho conf -20.
For O=c1c2ccccc2sn1-c1ccc(S(=O)(=O)N2CCCC2)cc1 the results were CXCR6 inh -10, APJ ag 6, PfG6PD inh 111*, CCR6 antag -2, APJ antag -17, B2AR ag -6, PfGluPho conf 105*, Diaphorase 10uM -9 and Diaphorase 30uM -5.
S=C(NNC(=S)Nc1ccc(Cl)cc1)NNc1ccccc1 was read as CXCR6 inh 22, PfG6PD inh 73* and PfGluPho conf 26.
Screening COCCCN1C(=O)C(CC(=O)NC2CCCCC2)CC(C(=O)N2CCCCCC2)=C1C (stereo unspecified) returned CXCR6 inh 1.
For Cc1cc(C)c2c(=O)n(CC(=O)Nc3cccc(F)c3)sc2n1 the results were CXCR6 inh 10, APJ ag -1, PfG6PD inh 110*, CCR6 antag 30, APJ antag -33, B2AR ag 22, PfGluPho conf 94*, Diaphorase 10uM -3 and Diaphorase 30uM 0.
Screening Cc1[nH]c(C)c(S(=O)(=O)NCC(C)c2ccccc2)c1C(=O)N1CCCCC1 (stereo unspecified) returned CXCR6 inh -1, APJ ag -3, PfG6PD inh -11, CCR6 antag 14, APJ antag 11 and B2AR ag -3.
Screening CN(C)c1cccc(C(=O)Nc2cccc(F)c2)c1 returned CXCR6 inh -2, APJ ag 6, PfG6PD inh 68*, CCR6 antag 8, APJ antag 6, B2AR ag -5 and PfGluPho conf 18.
`CCOC(=O)c1sc(N/N=C/c2ccccc2)nc1C` gave CXCR6 inh 2, APJ ag -1, PfG6PD inh 66*, CCR6 antag 6, APJ antag -11, B2AR ag -9 and PfGluPho conf 23.
`CN(C)/C=C1/C(=O)N(c2ccc([N+](=O)[O-])cc2)N=C1c1ccccc1` gave APJ ag -1 and APJ antag 6.
Cc1nn(CC(=O)NCCC2=CCCCC2)c(C)c1S(=O)(=O)N(C)C was read as CXCR6 inh -4, APJ ag -2, PfG6PD inh -14, CCR6 antag 10, APJ antag -16 and B2AR ag 0.
C/C(=N\Nc1ccc([N+](=O)[O-])cc1)c1ccc(O)cc1 was read as CXCR6 inh 3, APJ ag -4, PfG6PD inh 66*, CCR6 antag 32, APJ antag 29, B2AR ag -215 and PfGluPho conf 2.
`Cc1nnc(N/N=C/c2ccc(-c3ccccc3F)o2)n1N` gave CXCR6 inh -14, APJ ag 3, PfG6PD inh 67*, CCR6 antag -1, APJ antag -12, B2AR ag 9, PfGluPho conf 56*, Diaphorase 10uM 22 and Diaphorase 30uM 20.
Screening NC(=O)N/N=C/c1ccc(-n2nncc2-c2ccc(Cl)cc2)cc1 returned CXCR6 inh -2, APJ ag -2, PfG6PD inh 77*, CCR6 antag -2, APJ antag 14, B2AR ag 6, PfGluPho conf 50*, Diaphorase 10uM 48 and Diaphorase 30uM 50.
For CC1CC(C)CN(S(=O)(=O)c2ccc(C(=O)N3CC(C)OC(C)C3)cc2)C1 (stereo unspecified) the results were CXCR6 inh 8, APJ ag 0, PfG6PD inh -4, CCR6 antag 14, APJ antag 7 and B2AR ag -4.
For CCn1cc(CN2CCCC(C(=O)Nc3ccc(-c4cscn4)cc3)C2)c(C)n1 (stereo unspecified) the results were CXCR6 inh -3, APJ ag -4, PfG6PD inh 1, CCR6 antag 12, APJ antag 17 and B2AR ag -9.
O=c1c2ccccc2sn1-c1nccs1 was read as CXCR6 inh 9, PfG6PD inh 112*, CCR6 antag 26, B2AR ag 1, PfGluPho conf 115*, Diaphorase 10uM -25 and Diaphorase 30uM -24.
`CC(=O)c1cc(C)c(OC(=O)c2ccccc2)c(C)c1` gave CXCR6 inh 6, PfG6PD inh 1, CCR6 antag 13 and B2AR ag 11.
`O=C(CCC1CCCC1)NNC(=O)c1ccc(F)cc1` gave CXCR6 inh -8, APJ ag -5, PfG6PD inh 13, CCR6 antag 2, APJ antag 13 and B2AR ag -1.
`O=C1S/C(=C\c2ccc(N3CCOCC3)o2)C(=O)N1Cc1c(F)cccc1Cl` gave CXCR6 inh 20, APJ ag -6, PfG6PD inh 75*, CCR6 antag 19, APJ antag 19, B2AR ag -244 and PfGluPho conf 17.
For CN1CCN(CCCNC(=O)c2ccc(/C=C3/Sc4ccccc4N(Cc4cccc(Cl)c4)C3=O)cc2)CC1 the results were CXCR6 inh 3, PfG6PD inh -29, CCR6 antag 24 and B2AR ag 24.

Screening data as filed in PubChem BioAssay.
